Measurements published in ChEMBL document CHEMBL4477204, “Tetrahydroisoquinoline-Derived Urea and 2,5-Diketopiperazine Derivatives as Selective Antagonists of the Transient Receptor Potential Melastatin 8 (TRPM8) Channel Receptor and Antiprostate Cancer Agents” (J Med Chem, 2016).
pIC50: −log10 of the molar value. The source made the active and inactive calls. The calls are words filed in the database; no cut-off is given here.

What was measured:
[1] = target: Transient receptor potential cation channel subfamily M member 8 (Rattus norvegicus, UniProt Q8R455); test: Antagonist activity at recombinant rat TRPM8 expressed in HEK293 cells assessed as inhibition of icilin-induced intracellular calcium accumulation preincubated for 5 mins followed by icilin addition by Fluo-4-AM probe-based spectrofluorimetric assay; type: cell-based
Outline: (§1)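 HEK-293 cells stably expressing the listed TRP channel (human TRPV1; rat TRPM8, TRPA1, TRPV2, TRPV3 or TRPV4) were Fluo-4-AM loaded (4 µM, 1 h, 25 °C) and suspended in Tyrode's buffer pH 7.4. Compound was added 5 min before agonist: icilin 0.25 µM (TRPM8), capsaicin 0.1 µM (TRPV1), AITC 100 µM (TRPA1), LPC 3 µM (TRPV2), thymol 100 µM (TRPV3), 4α-PDD 1 µM (TRPV4). Agonist alone was taken as 100%. IC50 from sigmoidal fit, at least triplicate.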

[2] = test system: LNCaP; test: Induction of apoptosis in human LNCAP cells assessed as increase in caspase3/7 activity at 10 uM after 72 hrs by caspase-glo 3/7 chemiluminescence assay relative to control; type: functional
Outline: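 LNCaP cells were cultured 72 h with 10 µM compound or vehicle, then washed with PBS. Caspase-Glo 3/7 reagent was added to 1×10^4 cells/assay, incubated 1 h at room temperature in the dark, and luminescence was read. Vehicle blank was subtracted; runs were in triplicate. Camptothecin 0.1 µg/mL plus anti-Fas 0.2 µg/mL for 24 h served as the apoptosis reference.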

[3] = target: Transient receptor potential cation channel subfamily A member 1 (Rattus norvegicus, UniProt Q6RI86); test: Antagonist activity at recombinant rat TRPA1 expressed in HEK293 cells assessed as inhibition of AITC-induced intracellular calcium accumulation preincubated for 5 mins followed by AITC addition by Fluo-4-AM probe-based spectrofluorimetric assay; type: cell-based; outline: as §1
[4] = target: T1, Heat sensitive channel TRPV3 (Rattus norvegicus, UniProt Q4QYD9); test: Antagonist activity at recombinant rat TRPV3 expressed in HEK293 cells assessed as inhibition of thymol-induced intracellular calcium accumulation preincubated for 5 mins followed by thymol addition by Fluo-4-AM probe-based spectrofluorimetric assay; type: cell-based; outline: as §1
T1 sequence (Q4QYD9 whole entry): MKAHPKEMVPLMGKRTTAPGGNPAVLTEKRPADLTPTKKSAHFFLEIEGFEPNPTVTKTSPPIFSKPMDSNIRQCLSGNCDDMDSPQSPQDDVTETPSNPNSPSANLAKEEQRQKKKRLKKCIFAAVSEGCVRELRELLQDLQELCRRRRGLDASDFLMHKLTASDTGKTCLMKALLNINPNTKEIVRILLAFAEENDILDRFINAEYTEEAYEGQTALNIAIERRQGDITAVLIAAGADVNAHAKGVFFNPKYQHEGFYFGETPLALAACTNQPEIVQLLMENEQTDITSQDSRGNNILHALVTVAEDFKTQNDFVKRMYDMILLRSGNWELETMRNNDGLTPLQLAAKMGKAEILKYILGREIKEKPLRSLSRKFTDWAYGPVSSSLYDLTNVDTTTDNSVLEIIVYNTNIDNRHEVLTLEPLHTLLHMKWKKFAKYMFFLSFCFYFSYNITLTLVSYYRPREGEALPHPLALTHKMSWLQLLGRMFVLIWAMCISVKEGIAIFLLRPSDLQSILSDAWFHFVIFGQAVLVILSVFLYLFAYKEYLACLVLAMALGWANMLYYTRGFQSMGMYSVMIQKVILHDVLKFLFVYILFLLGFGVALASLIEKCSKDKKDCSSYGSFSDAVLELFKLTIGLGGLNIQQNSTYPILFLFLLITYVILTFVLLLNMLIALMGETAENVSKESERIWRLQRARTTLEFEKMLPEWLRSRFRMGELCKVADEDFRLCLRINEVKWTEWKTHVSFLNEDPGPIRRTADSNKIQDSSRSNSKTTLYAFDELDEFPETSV

[5] = target: T2, Transient receptor potential cation channel subfamily V member 2 (Rattus norvegicus) (UniProt Q9WUD2); test: Antagonist activity at recombinant rat TRPV2 expressed in HEK293 cells assessed as inhibition of LPC-induced intracellular calcium accumulation up to 10 uM preincubated for 5 mins followed by LPC addition by Fluo-4-AM probe-based spectrofluorimetric assay; type: cell-based; outline: as §1
T2 sequence (whole entry): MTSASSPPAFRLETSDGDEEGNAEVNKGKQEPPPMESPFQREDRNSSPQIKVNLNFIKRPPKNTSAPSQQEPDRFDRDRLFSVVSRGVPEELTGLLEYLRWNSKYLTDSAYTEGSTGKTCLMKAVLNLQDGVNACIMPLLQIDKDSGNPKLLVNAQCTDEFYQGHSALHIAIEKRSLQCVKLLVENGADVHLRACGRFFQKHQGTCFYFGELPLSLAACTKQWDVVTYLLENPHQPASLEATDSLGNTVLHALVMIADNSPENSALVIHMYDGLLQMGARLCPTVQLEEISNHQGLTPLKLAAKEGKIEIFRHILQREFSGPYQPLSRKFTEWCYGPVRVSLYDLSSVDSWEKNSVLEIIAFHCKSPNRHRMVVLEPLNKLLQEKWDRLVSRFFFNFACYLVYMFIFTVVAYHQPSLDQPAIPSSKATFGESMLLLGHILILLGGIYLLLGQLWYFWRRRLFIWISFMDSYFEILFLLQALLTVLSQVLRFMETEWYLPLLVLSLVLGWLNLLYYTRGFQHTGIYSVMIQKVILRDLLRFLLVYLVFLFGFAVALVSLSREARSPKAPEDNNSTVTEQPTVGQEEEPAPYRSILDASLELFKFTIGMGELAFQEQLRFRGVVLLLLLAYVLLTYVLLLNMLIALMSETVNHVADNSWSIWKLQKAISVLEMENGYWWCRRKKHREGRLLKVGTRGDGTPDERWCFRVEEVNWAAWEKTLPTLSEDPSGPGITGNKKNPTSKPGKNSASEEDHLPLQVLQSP

[6] = target: Transient receptor potential cation channel subfamily V member 4 (Rattus norvegicus) (UniProt Q9ERZ8); test: Antagonist activity at recombinant rat TRPV4 expressed in HEK293 cells assessed as inhibition of 4alphaPDD-induced intracellular calcium accumulation up to 10 uM preincubated for 5 mins followed by 4alphaPDD addition by Fluo-4-AM probe-based spectrofluorimetric assay; type: cell-based; outline: as §1
[7] = in vitro; conditions: C57BL/6, mouse, liver microsomes
[8] = test system: LNCaP; test: Cytotoxicity against human LNCAP cells assessed as reduction in cell viability by measuring fluorescence gated cells at 10 uM after 72 hrs by CBNF assay (reference value: 83.3%); type: functional
[9] = test system: CWR22R; test: Cytotoxicity against human 22Rv1 cells assessed as reduction in cell viability by measuring fluorescence gated cells at 10 uM after 72 hrs by CBNF assay (reference value: 81.3%); type: functional
[10] = Cytotoxicity against human PNT1A cells assessed as reduction in cell viability by measuring fluorescence gated cells at 10 uM after 72 hrs by CBNF assay (reference value: 94.1%); type: cell-based; conditions: read-out: Activity

Chain of Transient receptor potential cation channel subfamily V member 4 (Rattus norvegicus) (Q9ERZ8 whole entry): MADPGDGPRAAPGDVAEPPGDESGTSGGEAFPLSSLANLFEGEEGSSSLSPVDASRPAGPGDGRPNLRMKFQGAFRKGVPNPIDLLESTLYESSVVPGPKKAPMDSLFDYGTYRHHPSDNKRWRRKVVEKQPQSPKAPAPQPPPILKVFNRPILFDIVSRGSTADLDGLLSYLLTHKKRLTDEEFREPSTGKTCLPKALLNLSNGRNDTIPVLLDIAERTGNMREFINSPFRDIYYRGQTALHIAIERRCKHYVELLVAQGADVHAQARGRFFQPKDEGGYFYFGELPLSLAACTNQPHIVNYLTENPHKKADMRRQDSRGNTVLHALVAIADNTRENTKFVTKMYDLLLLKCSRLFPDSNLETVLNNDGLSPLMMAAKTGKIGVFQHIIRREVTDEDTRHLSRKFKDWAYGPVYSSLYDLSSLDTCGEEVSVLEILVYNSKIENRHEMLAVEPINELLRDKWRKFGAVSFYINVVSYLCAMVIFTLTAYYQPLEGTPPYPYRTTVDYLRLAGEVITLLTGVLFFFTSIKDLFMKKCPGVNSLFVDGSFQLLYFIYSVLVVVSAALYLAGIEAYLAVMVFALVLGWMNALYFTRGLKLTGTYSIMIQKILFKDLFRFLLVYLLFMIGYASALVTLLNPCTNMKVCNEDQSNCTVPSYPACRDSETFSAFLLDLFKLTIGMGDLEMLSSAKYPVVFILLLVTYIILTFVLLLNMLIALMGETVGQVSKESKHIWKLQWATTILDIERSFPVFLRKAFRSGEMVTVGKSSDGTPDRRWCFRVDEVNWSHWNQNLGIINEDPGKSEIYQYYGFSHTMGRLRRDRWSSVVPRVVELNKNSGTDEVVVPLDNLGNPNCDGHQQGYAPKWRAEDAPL
Chain of Transient receptor potential cation channel subfamily M member 8 (Q8R455 whole entry): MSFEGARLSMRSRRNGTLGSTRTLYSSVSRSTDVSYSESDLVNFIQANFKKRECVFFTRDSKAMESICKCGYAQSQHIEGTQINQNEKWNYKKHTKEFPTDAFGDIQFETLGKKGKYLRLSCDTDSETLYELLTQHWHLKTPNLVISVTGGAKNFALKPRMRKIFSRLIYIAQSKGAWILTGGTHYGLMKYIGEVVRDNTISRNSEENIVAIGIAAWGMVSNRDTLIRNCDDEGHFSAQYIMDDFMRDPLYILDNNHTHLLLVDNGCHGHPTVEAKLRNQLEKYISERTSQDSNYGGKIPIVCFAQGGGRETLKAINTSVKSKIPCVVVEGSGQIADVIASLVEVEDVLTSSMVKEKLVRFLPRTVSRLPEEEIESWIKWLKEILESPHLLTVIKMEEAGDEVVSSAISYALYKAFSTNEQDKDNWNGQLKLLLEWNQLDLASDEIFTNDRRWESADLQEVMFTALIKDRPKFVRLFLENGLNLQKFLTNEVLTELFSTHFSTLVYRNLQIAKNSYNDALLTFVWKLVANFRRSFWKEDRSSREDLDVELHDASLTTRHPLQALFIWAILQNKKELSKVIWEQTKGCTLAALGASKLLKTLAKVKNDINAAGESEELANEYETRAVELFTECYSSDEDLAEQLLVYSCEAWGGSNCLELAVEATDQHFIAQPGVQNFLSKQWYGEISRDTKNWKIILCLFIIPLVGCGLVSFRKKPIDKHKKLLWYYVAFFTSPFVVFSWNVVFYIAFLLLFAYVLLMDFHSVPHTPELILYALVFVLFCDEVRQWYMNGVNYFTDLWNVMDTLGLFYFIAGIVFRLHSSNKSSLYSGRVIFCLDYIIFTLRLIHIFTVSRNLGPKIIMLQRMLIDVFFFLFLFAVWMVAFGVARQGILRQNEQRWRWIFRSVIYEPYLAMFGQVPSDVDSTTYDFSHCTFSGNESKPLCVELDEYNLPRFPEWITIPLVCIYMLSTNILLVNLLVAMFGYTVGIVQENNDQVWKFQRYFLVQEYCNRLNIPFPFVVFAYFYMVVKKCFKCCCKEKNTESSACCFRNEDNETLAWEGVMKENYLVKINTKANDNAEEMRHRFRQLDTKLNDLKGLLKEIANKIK
Chain of Transient receptor potential cation channel subfamily A member 1 (Q6RI86 whole entry): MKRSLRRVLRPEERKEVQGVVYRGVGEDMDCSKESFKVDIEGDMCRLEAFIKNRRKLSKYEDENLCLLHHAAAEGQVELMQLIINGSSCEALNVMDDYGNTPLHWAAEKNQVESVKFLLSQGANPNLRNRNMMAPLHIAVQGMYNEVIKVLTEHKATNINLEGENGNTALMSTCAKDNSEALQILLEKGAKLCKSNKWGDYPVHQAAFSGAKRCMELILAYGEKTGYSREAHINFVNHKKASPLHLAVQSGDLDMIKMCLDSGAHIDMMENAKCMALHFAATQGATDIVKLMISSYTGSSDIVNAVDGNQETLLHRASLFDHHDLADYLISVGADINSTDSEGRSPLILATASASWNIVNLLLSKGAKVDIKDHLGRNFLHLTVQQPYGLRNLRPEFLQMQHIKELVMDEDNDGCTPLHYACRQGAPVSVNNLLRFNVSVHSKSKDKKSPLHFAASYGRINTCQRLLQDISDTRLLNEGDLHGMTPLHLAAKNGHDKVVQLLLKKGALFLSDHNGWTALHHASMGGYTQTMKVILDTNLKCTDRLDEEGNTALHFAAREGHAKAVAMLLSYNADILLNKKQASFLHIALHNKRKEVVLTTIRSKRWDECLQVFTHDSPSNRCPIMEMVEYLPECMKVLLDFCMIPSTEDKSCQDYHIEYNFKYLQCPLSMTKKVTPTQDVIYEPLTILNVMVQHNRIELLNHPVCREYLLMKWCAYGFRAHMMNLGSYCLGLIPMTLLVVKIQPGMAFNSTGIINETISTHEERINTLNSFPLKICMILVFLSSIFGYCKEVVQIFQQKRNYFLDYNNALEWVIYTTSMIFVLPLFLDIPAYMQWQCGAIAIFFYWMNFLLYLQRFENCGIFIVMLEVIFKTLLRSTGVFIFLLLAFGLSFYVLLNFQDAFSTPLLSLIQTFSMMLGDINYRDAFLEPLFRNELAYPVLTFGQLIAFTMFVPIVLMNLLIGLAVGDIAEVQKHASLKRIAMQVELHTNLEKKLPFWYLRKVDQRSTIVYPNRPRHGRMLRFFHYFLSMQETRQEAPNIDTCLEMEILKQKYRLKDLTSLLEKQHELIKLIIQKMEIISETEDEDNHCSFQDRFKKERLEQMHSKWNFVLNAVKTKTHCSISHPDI

| Compound | pIC50 [1] | Activity [2] [%] | pIC50 [3] | pIC50 [4] | inhibition [5] | inhibition [6] | CLint scaled at 1 h, 3 µM [7] [mL/min/kg] | Activity [8] [%] | Activity [9] [%] | viability at 72 h, 10 µM [10] [%] |
| --- | --- | --- | --- | --- | --- | --- | --- | --- | --- | --- |
| COc1cc(/C=C2\NC(=O)[C@@H]3Cc4c(OC)c(C)c(OC)c(OC)c4[C@@H](c4ccccc4)N3C2=O)c(OC)c(C)c1OC | 6.21 | 200 | 4.85 | 4.46 | inactive | inactive | 15.6 | – | – | – |
| COc1cc2c(cc1OC)[C@H](c1ccccc1)N(C(=O)N1CCc3cc(OC)c(OC)cc3[C@@H]1c1ccccc1)CC2 (racemic) | 6.30 | 220 | 5.00 | < 4.00 | inactive | inactive | – | – | – | – |
| COc1cc2c(cc1OC)[C@H](c1ccc(F)cc1)N(C(=O)N1CCc3cc(OC)c(OC)cc3[C@@H]1c1ccc(F)cc1)CC2 (racemic) | 7.14 | 198 | 4.79 | 4.14 | inactive | inactive | 75.2 | 54.4 | 82.2 | 92.7 |
| COc1cc2c(cc1OC)[C@H](c1ccc(Cl)cc1)N(C(=O)N1CCc3cc(OC)c(OC)cc3[C@@H]1c1ccc(Cl)cc1)CC2 (racemic) | 6.37 | 190 | 4.62 | < 4.00 | inactive | inactive | – | – | – | – |
